Screens deposited in PubChem BioAssay by The Scripps Research Institute Molecular Screening Center.
NPY Y2 blocker = antagonists of human neuropeptide Y receptor Y2; inhibition, % at 2.7 µM; NPY-Y2 expressing cells, antagonist mode; 140,000 tested, 0.99% active; P49146; in the data active = inhibition above about 17%;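 also: 0% = vehicle with agonist challenge and 100% = reference antagonist with challenge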
Target sequence (P49146 whole entry, looked up): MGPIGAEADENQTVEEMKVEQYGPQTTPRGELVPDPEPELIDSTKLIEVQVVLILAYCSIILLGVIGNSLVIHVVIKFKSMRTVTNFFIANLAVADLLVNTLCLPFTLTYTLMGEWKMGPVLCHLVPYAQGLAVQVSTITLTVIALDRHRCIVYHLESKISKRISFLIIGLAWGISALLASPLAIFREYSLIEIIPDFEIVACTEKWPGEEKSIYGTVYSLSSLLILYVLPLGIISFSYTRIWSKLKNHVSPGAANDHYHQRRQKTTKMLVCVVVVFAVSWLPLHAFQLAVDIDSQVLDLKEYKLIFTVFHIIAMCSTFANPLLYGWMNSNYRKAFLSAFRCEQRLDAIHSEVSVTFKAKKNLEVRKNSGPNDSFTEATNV
NPY1 pot ag = potentiates or activates human NPY-Y1 receptor | P25929 | NPY-Y1 expressing cells, potentiator/agonist activation | activation, % at 3.6 µM | 220,000 tested, 0.37% active; in the data active = activation above about 33%, passing the limit was not always enough;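 also: cells stimulated with NPY at EC10 then isoproterenol at EC100; 0% = low agonist plus stimulus and 100% = saturating agonist plus stimulus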
NPY Y1 blocker = antagonists of human neuropeptide Y receptor Y1. 200,000 tested, 1% active. P25929. AID 1040. inhibition, % at 3.6 µM. HEK293-CNG Y1 cells, membrane potential fluorescence; NPY at EC95, then isoproterenol;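 active = inhibition above the campaign mean inhibition of all tested compounds plus 3 SD, cut at about 20% in these data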;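 also: 0% = DMSO wells given NPY plus isoproterenol and 100% = isoproterenol alone without NPY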
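System: HEK293 cells with Y1 receptor plus CNG channel / Probe or stimulus: NPY 25 nM then isoproterenol 1 µM plus Ro 20-1724 25 µM / Compound: one concentration, 3.6 µM, in 0.4% DMSO / Schedule: compound incubation 1 h at room temperature, readout 45 min post-stimulation / Measured by: membrane potential fluorescence / Read-out: % inhibition of NPY effect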
NPY-Y2 PAM-ag = potentiators or agonists of human neuropeptide Y receptor Y2. 220,000 tested, 0.45% active. activation, % at 3.6 µM. P49146. AID 1359. cells expressing NPY-Y2, potentiator/agonist read-out; in the data active = activation above about 27%;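 also: cells stimulated with NPY near EC25 plus isoproterenol at EC100; 0% = vehicle plus submaximal agonist and 100% = vehicle plus saturating agonist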
NPY-Y1 antag ct = antagonizes human NPY-Y1, counter-screen to NPY-Y2 antagonists; shares compounds with NPY Y2 blocker; 710 tested, 19% active; cell-based NPY-Y1 antagonism counterscreen; inhibition, % at 3.6 µM; AID 1256; in the data active = inhibition above about 20%;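 also: cells challenged with NPY then isoproterenol with cAMP sensed through a CNG channel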
NPY2 antag conf = confirmation of human neuropeptide Y receptor Y2 antagonists | shares compounds with NPY Y2 blocker | HEK293 NPY-Y2 CNG channel, membrane potential fluorescence | inhibition, % at 2.8 µM | 710 tested, 32% active | AID 1257;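 active = mean inhibition of triplicate wells above the hit cutoff set in the primary screen, cut at about 17% in these data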;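 also: 0% = DMSO with NPY challenge and 100% = BIIE0246 high control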
Numbers without * were called inactive. The list is not random: actives were taken first. Their share in the collection is about 1.9%.

`COC(=O)CNC(=O)COC(=O)c1ccc(Cl)nc1` gave NPY1 pot ag 7.3, NPY Y1 blocker -0.5 and NPY-Y2 PAM-ag -10.5.
For COc1cccc(NC(=O)CN(C)C(=O)COc2ccc3ccccc3c2)c1 the results were NPY Y2 blocker 9.6, NPY1 pot ag -19.5, NPY Y1 blocker 16.1 and NPY-Y2 PAM-ag -6.5.
`CC1=CCC2C(=O)N(c3ccc(C)cc3)C(=O)C2C1` (stereo not given) gave NPY Y2 blocker 2.2, NPY1 pot ag -32.7, NPY Y1 blocker 1.0 and NPY-Y2 PAM-ag -28.8.
Screening O=c1oc2cc(OCc3ccc(F)cc3F)ccc2cc1-c1ccc2ccccc2n1 returned NPY Y2 blocker -0.6, NPY1 pot ag -14.2, NPY Y1 blocker 1.8 and NPY-Y2 PAM-ag -9.0.
For CC1CCN(c2ccccc2NC(=S)NC(=O)c2cccs2)CC1 the results were NPY Y2 blocker 21.0*, NPY1 pot ag -36.4, NPY Y1 blocker 7.4, NPY-Y2 PAM-ag -0.5, NPY-Y1 antag ct 20.1* and NPY2 antag conf 15.3.
For CC(=O)Nc1ccc(Nc2ccc3c4c(cc(=O)n3C)-c3ccccc3C(=O)c24)cc1 the results were NPY1 pot ag 7.2, NPY Y1 blocker -0.7 and NPY-Y2 PAM-ag 6.3.
For COc1ccc(C2Nc3ccccc3C(=O)N2Cc2ccco2)cc1COc1ccc(F)cc1 (stereo not given) the results were NPY Y2 blocker 21.7*, NPY1 pot ag -49.8, NPY Y1 blocker 19.6, NPY-Y2 PAM-ag -20.6, NPY-Y1 antag ct 9.6 and NPY2 antag conf 8.8.
For Cc1ncc(CN=Cc2ccc(Cl)cc2)c(N)n1 the results were NPY1 pot ag 29.2 and NPY-Y2 PAM-ag 10.1.
For O=c1c(Cl)c(N2CCC3(CC2)OCCO3)cnn1C12CC3CC(CC(C3)C1)C2 the results were NPY1 pot ag 19.4 and NPY-Y2 PAM-ag -0.2.
`CNCc1ccccc1Sc1ccc(OC)cc1` gave NPY Y2 blocker 19.5*, NPY1 pot ag -33.9, NPY Y1 blocker 5.0, NPY-Y2 PAM-ag -17.2, NPY-Y1 antag ct 1.9 and NPY2 antag conf 6.0.
`CCCSc1cc(=O)n(-c2ccccc2)nc1C(=O)OCC` gave NPY Y2 blocker 18.9*, NPY1 pot ag -8.1, NPY Y1 blocker 2.7, NPY-Y2 PAM-ag 6.9, NPY-Y1 antag ct 1.9 and NPY2 antag conf 1.4.
For CCOC(=O)c1c(NC(=O)C2C3C=CC(CC3)C2C(=O)O)sc(C)c1C (stereo not given) the results were NPY Y2 blocker 18.4*, NPY1 pot ag 17.9, NPY Y1 blocker 2.2, NPY-Y2 PAM-ag 14.4, NPY-Y1 antag ct 0.2 and NPY2 antag conf 2.7.
Screening CCS(=O)(=O)N1Cc2ccccc2CC1C(=O)NC(C)C12CC3CC(CC(C3)C1)C2 (stereo not given) returned NPY Y2 blocker 19.4*, NPY1 pot ag -6.7, NPY Y1 blocker 10.3, NPY-Y2 PAM-ag -13.5, NPY-Y1 antag ct 4.9 and NPY2 antag conf 9.0.
For O=S(=O)(NC1=NCCCCC1)c1ccc(Cl)cc1 the results were NPY1 pot ag -6.0, NPY Y1 blocker -1.2 and NPY-Y2 PAM-ag -15.6.
For CC1=CC(C)(C)N(S(=O)(=O)c2ccc(F)cc2)c2ccc(C)cc21 the results were NPY Y2 blocker 18.6*, NPY1 pot ag -14.7, NPY Y1 blocker 15.6, NPY-Y2 PAM-ag -33.3, NPY-Y1 antag ct 15.3 and NPY2 antag conf 7.1.
NNC(=O)c1sccc1OCc1ccc(F)cc1 was read as NPY1 pot ag -10.0, NPY Y1 blocker 6.5 and NPY-Y2 PAM-ag -22.7.
CCN(CC)C(=O)C[n+]1cccc(C(N)=O)c1 was read as NPY Y2 blocker 0.6, NPY1 pot ag 6.3, NPY Y1 blocker 3.8 and NPY-Y2 PAM-ag 7.3.
`COCc1cc(C)nc2sc(C(=O)NN)c(-n3cccc3)c12` gave NPY1 pot ag -4.7, NPY Y1 blocker 0.6 and NPY-Y2 PAM-ag -19.8.
For COC(=O)c1cc2c(ccn2-c2ccc(F)cc2)n1Cc1ccc(C#N)cc1 the results were NPY Y2 blocker 18.7*, NPY1 pot ag 0.0, NPY Y1 blocker 1.1, NPY-Y2 PAM-ag 0.6, NPY-Y1 antag ct 10.4 and NPY2 antag conf 9.5.
CC1CCCCC1NC(=O)c1ccc(S(=O)(=O)NCc2ccco2)cc1 (stereo not given) was read as NPY Y2 blocker 17.2*, NPY1 pot ag -17.4, NPY Y1 blocker 9.4, NPY-Y2 PAM-ag 2.9, NPY-Y1 antag ct 9.2 and NPY2 antag conf 9.0.
